Entries after “also recorded” stand apart in the source; their conditions may differ. Read-outs that look alike come from different tables or passages of the source.
Columns and labels:
[1] = test system: DSS-induced intestinal inflammation; format: in vivo, chicken; details: for IBD-related symptoms in DSS-treated chickens: chicken, 4% DSS oral gavage, daily i.p. peptide
How it was run: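 Forty 21-day-old male yellow-feathered broilers were split into control, DSS and two peptide groups under 24 h light, with free food and water. DSS groups were gavaged with […] of 4% DSS daily from day 21 to 29. Treated birds got 100 μL of 50 μM peptide i.p. daily. TNF-α, IL-1β and IL-6 were measured by ELISA in jejunum/ileum homogenates (1:9 w/v ice-cold PBS, pH 7.4; 5000 × g, 10 min, 4 °C).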

DSS-induced colitis [2] = assay: DSS-induced colitis in wild-type mice, overall therapeutic efficacy; format: in vivo, mouse; details: for alleviation of colitis / intestinal inflammation, overall: chicken and mouse colitis models, overall statement
colon transcriptome = assay: RNA-seq of colon tissue, DSS-induced colitis mice; format: in vivo; details: mouse colon
How it was run: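 Total RNA was extracted from mouse colon with Trizol, sequenced on BGIseq500 and mapped to the mouse genome. Data were analysed in R and reported as mean ± SEM.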

Caco2 cells = assay: RT-qPCR cytokine expression, Caco2 cell inflammation model; format: cell-based, human; details: IL-1β + TNF-α; for expression of Il6, Il23 and Tgfb1 induced by IL-1β and TNF-α: RT-qPCR
ARRB2 = assay: 2% DSS colitis in Arrb2 cKO mice, overall; format: in vivo, mouse; details: Arrb2 cKO (gut epithelial) mice, vs AAV control mice
How it was run: (§1)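 Male Arrb2fl/fl or Gnaqfl/fl mice (7–8 weeks) were fasted overnight, anaesthetised, and given 100 μL AAV8-Vil-cre or AAV8-Vil-null (1E+11 vg/mL) by catheter 4 cm into the colon. One week later they received 2% DSS in drinking water for 7 days. Read-outs were body weight, DAI, colon length, H&E, serum IL-6/IL-1β ELISA, and colonic Il6/Tnf/Il1b/Tgfb1/Tjp1/Ocln mRNA.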

Gnaq = assay: 2% DSS colitis in Gnaq cKO mice, overall; format: in vivo, mouse; details: Gnaq cKO (gut epithelial) mice, vs AAV control mice
How it was run: as §1

GALR1 [3] = assay: SRE-luc luciferase; format: cell-based; details: HEK293, GALR1, luciferase, 12 h
How it was run: (§2)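 HEK293 cells were transfected (Lipofectamine) with empty pcDNA3.1 or GALR plasmid (2 μg) plus CRE, NFAT-RE or SRE luciferase reporter. After 36 h, medium was replaced with serum-free medium containing test peptide, diluted in DMEM from a 1 mM water stock, for 12 h. Luciferase was read 48 h post-transfection. Technical triplicate; mean ± SD; 37 °C, 5% CO2.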

GALR1 [4] = assay: CRE-luc luciferase; format: cell-based; details: HEK293, GALR1, luciferase, 12 h
How it was run: as §2

GALR1 [5] = assay: NFAT-luc luciferase; format: cell-based; details: HEK293, GALR1, luciferase, 12 h
How it was run: as §2

GALR2 [6] = assay: SRE-luc luciferase; format: cell-based; details: HEK293, GALR2, luciferase, 12 h
How it was run: as §2

GALR2 [7] = assay: CRE-luc luciferase; format: cell-based; details: HEK293, GALR2, luciferase, 12 h
How it was run: as §2

GALR2 [8] = assay: NFAT-luc luciferase; format: cell-based; details: HEK293, GALR2, luciferase, 12 h
How it was run: as §2

GALR3 [9] = assay: SRE-luc luciferase; format: cell-based; details: HEK293, GALR3, luciferase, 12 h
How it was run: as §2

GALR3 [10] = assay: CRE-luc luciferase; format: cell-based; details: HEK293, GALR3, luciferase, 12 h
How it was run: as §2

GALR3 [11] = assay: NFAT-luc luciferase; format: cell-based; details: HEK293, GALR3, luciferase, 12 h
How it was run: as §2

mGALR2 mutants = assay: Tango β-arrestin2 recruitment, binding-site mutants; format: cell-based, mouse
[12] = Tolerability of peptide alone in healthy male mice, overall; format: in vivo, mouse; details: daily i.p. for six consecutive days
How it was run: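 Healthy male mice received daily i.p. test peptide for six consecutive days alongside a saline-injected control group. Body weight, water intake, food intake and colon length were recorded.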

GALR2 [13] = assay: G protein versus β-arrestin2 signaling bias at GALR2; format: cell-based; details: for G protein activation / ARRB2 recruitment via GALR2: GALR2, overall statement
mGALR2 = assay: G protein pathway activation, HEK293 luciferase; format: cell-based; details: mouse GALR2, vs cGAL53
How it was run: as §2

hGALR2 = assay: G protein pathway activation, HEK293 luciferase; format: cell-based; details: human GALR2, vs cGAL53
How it was run: as §2

DSS-induced colitis [14] = assay: H&E histology/HAI and endoscopy, DSS-induced colitis, wild-type mice; format: in vivo; details: mouse, 3% DSS, peptide 3 μM daily i.p.
How it was run: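 Colons from mice given 3% DSS (8 days) and daily i.p. test peptide (3 μM) were fixed in 4% paraformaldehyde, paraffin-embedded, sectioned and H&E-stained. Sections were scored for epithelial damage, inflammatory infiltration, crypt loss and ulceration; n = 6/group.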

ZO-1, occludin [15] = assay: IHC of ZO-1 and occludin in colon, DSS-induced colitis, wild-type mice; format: in vivo; details: mouse colon, 3% DSS, peptide 3 μM daily i.p.
How it was run: (§3)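 Colon sections from DSS-treated mice were incubated overnight at 4 °C with anti-ZO-1 (1:1000) or anti-occludin (1:200), then HRP-conjugated secondary antibody. Signal was developed with DAB, sections counterstained with hematoxylin, and staining quantified by image analysis.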

DSS-induced colitis [16] = assay: DSS-induced colitis, female mice, overall therapeutic efficacy; format: in vivo, mouse; details: female C57BL/6 mice, 2.5% DSS, peptide 3 μM daily i.p.
How it was run: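 Female C57BL/6 mice (9–10 weeks, 20 ± 2 g) were randomised into four groups and given 2.5% DSS in drinking water ad libitum for 8 days, with daily i.p. test peptide (3 μM). Body weight was recorded daily. Colon length was measured after sacrifice, and distal colon was fixed in 4% formalin.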

ZO-1, occludin [17] = assay: IHC of ZO-1 and occludin in colon, Galr2-KO mice; format: in vivo, mouse; details: DSS, compared with Galr2 KO-DSS group
How it was run: as §3

intestinal barrier = assay: FD4 intestinal permeability, Galr2-KO mice; format: in vivo, mouse; details: Galr2-deficient mice, DSS
How it was run: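 Mice were fasted 12 h before and during the test, then gavaged with FITC-dextran FD4 (25 mg/mL in 0.05 M PBS) at 20 mL/kg. Plasma was collected 3 h later, diluted 1:2 in PBS, and fluorescence read at excitation 490 nm / emission 520 nm.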

GALR2 [18] = assay: DSS-induced colitis in Galr2-KO mice, overall; format: in vivo, mouse; details: Galr2-KO mice (or GALR2 inhibition where stated), cGAL53 3 μM
GALR3 [19] = assay: DSS-induced colitis in Galr3-KO mice, overall; format: in vivo, mouse; details: 3% DSS, cGAL53 3 μM
GALR2b = assay: Tango β-arrestin2 recruitment, HTLA cells; format: cell-based, chicken
How it was run: (§4)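 Tango assay used HTLA cells, a HEK293T line expressing a tTA-dependent luciferase reporter and β-arrestin2, transfected with GALR plasmid (2 μg). Test peptide in serum-free DMEM was added 36 h post-transfection for 12 h, then luciferase activity was measured. Mean ± SD.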

GALR1 [20] = assay: Tango β-arrestin2 recruitment, HTLA cells; format: cell-based
How it was run: as §4

GALR2 [21] = assay: Tango and BRET β-arrestin2 recruitment; format: cell-based
How it was run: as §4

GALR3 [22] = assay: Tango β-arrestin2 recruitment, HTLA cells; format: cell-based
How it was run: as §4

TNBS-induced colitis = TNBS-induced colitis in C57BL/6 mice, overall therapeutic efficacy; format: in vivo, mouse; details: TNBS intrarectal, peptide 3 μM
How it was run: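 Male C57BL/6 mice (8–12 weeks) under 1.5% isoflurane received 100 μL of 2.5% TNBS (5% TNBS in water mixed 1:1 with ethanol) into the colon lumen. Controls received 50% ethanol only. Test peptide was given at 3 μM. Weight was monitored daily, and mice were killed 72 h after induction for colon length and histology; n = 6/group.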

Row | Substance | IBD-related symptoms in DSS-treated chickens [1] | alleviation of colitis / intestinal inflammation, overall (DSS-induced colitis [2]) | DSS-changed pathways (KEGG) (colon transcriptome) | expression levels of immune-related genes (colon transcriptome) | concentration giving (similar) anti-inflammatory effect (Caco2 cells) | expression of Il6, Il23 and Tgfb1 induced by IL-1β and TNF-α (Caco2 cells) | therapeutic effects (weight loss, colon shortening, intestinal damage, inflammation) (ARRB2) | ability to alleviate weight loss, colon shortening, intestinal damage, inflammation (Gnaq) | Gi (SRE-luc) activation (GALR1 [3]) | Gs (CRE-luc) activation (GALR1 [4]) | Gq (NFAT-luc) activation (GALR1 [5]) | Gi (SRE-luc) activation (GALR2 [6]) | Gs (CRE-luc) activation (GALR2 [7]) | Gq (NFAT-luc) activation (GALR2 [8]) | Gi (SRE-luc) activation (GALR3 [9]) | Gs (CRE-luc) activation (GALR3 [10]) | Gq (NFAT-luc) activation (GALR3 [11]) | β-arrestin2 recruitment after mutation of predicted unique binding sites (mGALR2 mutants) | body weight, water and food intake, colon length (tolerability) [12] | bias at GALR2 (GALR2 [13]) | further results
1 | GWTLNSAGYLLGPHAVDNHRSFNDKHGFT-NH2 [cGAL29] | ameliorated IBD-related symptoms in chickens, manifested as reductions of body weight loss, intestinal bleeding points and tissue damage | alleviated intestinal inflammation symptoms in mouse colitis induced by DSS and TNBS | significantly modulated | significantly reduced | 10 µM | reduced | significantly diminished; also recorded: negated the therapeutic effects | significantly reduced | not GALR1 | not GALR1 | not GALR1 | can activate | more robust activation; also recorded: can activate | more robust activation; also recorded: can activate | can activate | can activate | can activate | affected | neither peptide affected body weight, water, and food intake, nor colon length, indicating good tolerability | G protein- | expression of colonic inflammatory factors induced by DSS ([1]; chickens): reduced the expression of colonic inflammatory factors; G protein activation / ARRB2 recruitment via GALR2 (GALR2 [13]): stronger activation of G protein signaling pathways via GALR2; activation of G protein pathways (mGALR2): more strongly than cGAL53; activation of G protein pathways (hGALR2): more strongly than cGAL53
2 | GWTLNSAGYLLGPRRIDHLLMIKEMPIARGREEAPGA-YAVDNHRSFNDKHGFT-NH2 [cGAL53] | ameliorated IBD-related symptoms in chickens, manifested as reductions of body weight loss, intestinal bleeding points and tissue damage | superior therapeutic efficacy compared to the conserved GAL29 peptide; also recorded: superior protective effects against DSS-induced inflammation in both chickens and mice; also recorded: alleviates colitis-associated weight loss, colon shortening, bleeding, and inflammation in both chickens and mice; also recorded: greater therapeutic efficacy in treating intestinal inflammation in chickens and mice | significantly modulated | significantly reduced | 0.1 µM | reduced | significantly diminished; also recorded: negated the therapeutic effects | significantly reduced | not GALR1 | not GALR1 | not GALR1 | can activate; also recorded: activated | can activate; also recorded: activated | can activate; also recorded: activated | can activate | can activate | can activate | affected | neither peptide affected body weight, water, and food intake, nor colon length, indicating good tolerability | β-arrestin2- biased agonizts of GALR2 | IBD-related symptoms in DSS-treated chickens ([1]; listed as GAL53): superior therapeutic efficacy; endoscopic and colon tissue damage scores (DSS-induced colitis [14]): most pronounced improvements; ZO-1 and occludin protein and mRNA levels (ZO-1, occludin [15]): markedly enhanced; colitis symptoms (DSS-induced colitis [2]; WT mice, 3% DSS, cGAL53 3 μM): significant improvement in colitis symptoms; alleviation of colitis / intestinal inflammation, overall (DSS-induced colitis [2]; listed as GAL53): superior protective effects against intestinal inflammation in birds and mammals; also recorded: exerts protective effects in chemical models of IBD; alleviation of colitis / intestinal inflammation, overall (DSS-induced colitis [2]; listed as chicken GAL53): superior efficacy over the conserved GAL29; DSS-induced body weight reduction, colon shortening and DAI increase (DSS-induced colitis [2]; mouse, 3% DSS in drinking water, peptide 3 μM daily i.p.): superior therapeutic efficacy over the shorter galanin variants (cGAL29 and hGAL30); also recorded: superior therapeutic efficacy in mouse colitis compared to cGAL29; therapeutic effect in female mice with DSS-induced colitis (DSS-induced colitis [16]): superior therapeutic benefits; inflammation-related pathways (GSVA) (colon transcriptome; compared to cGAL29): significantly greater reductions; expression of ZO-1 and occludin (ZO-1, occludin [17]): did not increase; circulating FD4 tracer levels (intestinal barrier): remained unchanged; colitis symptoms / effects of cGAL53 (GALR2 [18]): abolished in Galr2-deficient mice; also recorded: did not exhibit any change; also recorded: completely abolishes the effects of cGAL53; colitis symptoms (GALR3 [19]): significant improvement in colitis symptoms; ARRB2 (β-arrestin2) recruitment (GALR2b): significantly enhanced; ARRB2 (β-arrestin2) recruitment (GALR1 [20]): significantly enhanced; ARRB2 (β-arrestin2) recruitment (GALR2 [21]): significantly enhanced; also recorded: preferentially activated ARRB2; ARRB2 (β-arrestin2) recruitment (GALR3 [22]): significantly enhanced; TNBS-induced colitis (colon length, histopathological damage) (TNBS-induced colitis): more effective than cGAL29, nearly reversing the colon length and histopathological damage; G protein activation / ARRB2 recruitment via GALR2 (GALR2 [13]): significantly enhances the recruitment of ARRB2 to GALR2

Reference: paper PMC12749109 (Nature Communications, 2025)
